Measured values reported in ChEMBL document CHEMBL1649355, “Synthesis and biological evaluation of novel 2,4-disubstituted-1,3-thiazoles as anti-Candida spp. agents” (2011).
≈ marks a conversion by molar mass, not a printed value.

Columns and labels:
[1] = system: Candida tropicalis; assay: Antifungal activity against Candida tropicalis after 24 hrs by broth microdilution method
[2] = system: Pichia kudriavzevii; assay: Antifungal activity against Candida krusei after 24 hrs by broth microdilution method
[3] = system: Candida albicans; assay: Antifungal activity against Candida albicans after 24 hrs by broth microdilution method
[4] = system: Nakaseomyces glabratus; assay: Antifungal activity against Candida glabrata after 24 hrs
[5] = system: [Candida] sake; assay: Antifungal activity against Candida sake after 24 hrs by broth microdilution method; conditions: Fermentozyma sake
[6] = system: Pichia kudriavzevii; assay: Antifungal activity against Candida krusei after 24 hrs by MTT assay; assay type: functional
In short: (§1)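 Broth microdilution in Sabouraud dextrose broth per NCCLS guidance, tested against clinical Candida isolates (20 strains across species). Compounds dissolved in DMSO and serially diluted to final concentrations of 0.125–256. Inoculum 10³/mL. Each plate carried fungus-only and medium-only controls. Incubated 24 h at 37 °C. MIC reported as range per species.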

[7] = system: Nakaseomyces glabratus; assay: Antifungal activity against Candida glabrata after 24 hrs by MTT assay; assay type: functional
In short: as §1

[8] = system: Candida albicans; assay: Antifungal activity against Candida albicans after 24 hrs by MTT assay; assay type: functional
In short: as §1

[9] = system: [Candida] sake; assay: Antifungal activity against Candida sake after 24 hrs by MTT assay; assay type: functional; conditions: Fermentozyma sake
In short: as §1

[10] = system: Candida tropicalis; assay: Antifungal activity against Candida tropicalis after 24 hrs by MTT assay; assay type: functional
In short: as §1

| SMILES | MIC [1] [µg/mL] | MIC [2] [µg/mL] | MIC [3] [µg/mL] | MIC [4] [µg/mL] | MIC [5] [µg/mL] | MIC [6] [µg/mL] | MIC [7] [µg/mL] | MIC [8] [µg/mL] | MIC [9] [µg/mL] | MIC [10] [µg/mL] |
| --- | --- | --- | --- | --- | --- | --- | --- | --- | --- | --- |
| Cc1ccc(-c2csc(N/N=C\c3cccc4ccccc34)n2)cc1 | 16 (≈ 46.6 µM) | 16 (≈ 46.6 µM) | 2 (≈ 5.82 µM) | 16 (≈ 46.6 µM) | 32 (≈ 93.2 µM) | – | – | – | – | – |
| Cc1ccc(-c2csc(N/N=C\c3ccco3)n2)cc1 | 64 (≈ 226 µM) | 32 (≈ 113 µM) | 0.5 (≈ 1.76 µM) | 4 (≈ 14.1 µM) | 16 (≈ 56.5 µM) | – | – | – | – | – |
| OC(Cn1cncn1)(Cn1cncn1)c1ccc(F)cc1F [FLUCONAZOLE] | 4 (≈ 13.1 µM) | 8 (≈ 26.1 µM) | 4 (≈ 13.1 µM) | 4 (≈ 13.1 µM) | 32 (≈ 104 µM) | – | – | – | – | – |
| COc1ccc(-c2csc(N/N=C(/C)c3cc4ccccc4oc3=O)n2)cc1 | 2 (≈ 5.11 µM) | 32 (≈ 81.7 µM) | 2 (≈ 5.11 µM) | 2 (≈ 5.11 µM) | 32 (≈ 81.7 µM) | – | – | – | – | – |
| Cc1ccc(-c2csc(N/N=C\c3cccs3)n2)cc1 | 64 (≈ 214 µM) | 16 (≈ 53.4 µM) | 4 (≈ 13.4 µM) | 0.5 (≈ 1.67 µM) | 8 (≈ 26.7 µM) | – | – | – | – | – |
| Cc1ccc(-c2csc(N/N=C\c3cccnc3)n2)cc1 | 128 (≈ 435 µM) | 32 (≈ 109 µM) | 0.125 (≈ 0.425 µM) | 0.5 (≈ 1.7 µM) | 16 (≈ 54.4 µM) | – | – | – | – | – |
| COc1ccc(-c2csc(N/N=C\c3ccc4c(c3)OCO4)n2)cc1 | 64 (≈ 181 µM) | 64 (≈ 181 µM) | 0.5 (≈ 1.41 µM) | 4 (≈ 11.3 µM) | 8 (≈ 22.6 µM) | – | – | – | – | – |
| C/C(=N/Nc1nc(-c2ccc(C)cc2)cs1)c1cccnc1 | 16 (≈ 51.9 µM) | 64 (≈ 208 µM) | 0.5 (≈ 1.62 µM) | 2 (≈ 6.48 µM) | 16 (≈ 51.9 µM) | – | – | – | – | – |
| COc1ccc(-c2csc(N/N=C(/C)c3cccs3)n2)cc1 | 8 (≈ 24.3 µM) | 64 (≈ 194 µM) | 0.125 (≈ 0.379 µM) | 2 (≈ 6.07 µM) | 32 (≈ 97.1 µM) | – | – | – | – | – |
| C/C(=N/Nc1nc(-c2ccc(C)cc2)cs1)c1ccncc1 | 32 (≈ 104 µM) | 32 (≈ 104 µM) | 0.5 (≈ 1.62 µM) | 4 (≈ 13 µM) | 32 (≈ 104 µM) | – | – | – | – | – |
| Cc1ccc(-c2csc(N/N=C\c3ccc4c(c3)OCO4)n2)cc1 | 16 (≈ 47.4 µM) | 64 (≈ 190 µM) | 0.125 (≈ 0.37 µM) | 4 (≈ 11.9 µM) | 8 (≈ 23.7 µM) | – | – | – | – | – |
| C/C(=N/Nc1nc(-c2ccc(C)cc2)cs1)c1ccccn1 | 64 (≈ 208 µM) | 64 (≈ 208 µM) | 2 (≈ 6.48 µM) | 4 (≈ 13 µM) | 32 (≈ 104 µM) | – | – | – | – | – |
| COc1ccc(-c2csc(N/N=C(/C)c3ccc4ccccc4c3)n2)cc1 | 64 (≈ 171 µM) | 256 (≈ 685 µM) | 2 (≈ 5.36 µM) | 2 (≈ 5.36 µM) | 16 (≈ 42.8 µM) | – | – | – | – | – |
| COc1ccc(-c2csc(N/N=C\c3cccc4ccccc34)n2)cc1 | 64 (≈ 178 µM) | 32 (≈ 89 µM) | 4 (≈ 11.1 µM) | 2 (≈ 5.56 µM) | 16 (≈ 44.5 µM) | – | – | – | – | – |
| Cc1ccc(-c2csc(N/N=C\c3c[nH]c4ccccc34)n2)cc1 | 64 (≈ 193 µM) | 32 (≈ 96.3 µM) | 0.125 (≈ 0.376 µM) | 4 (≈ 12 µM) | 32 (≈ 96.3 µM) | – | – | – | – | – |
| C/C(=N/Nc1nc(-c2ccc(C)cc2)cs1)c1cccs1 | 128 (≈ 408 µM) | 32 (≈ 102 µM) | 0.5 (≈ 1.6 µM) | 2 (≈ 6.38 µM) | 32 (≈ 102 µM) | – | – | – | – | – |
| COc1ccc(-c2csc(N/N=C\c3cccnc3)n2)cc1 | 64 (≈ 206 µM) | 32 (≈ 103 µM) | 4 (≈ 12.9 µM) | 16 (≈ 51.5 µM) | 16 (≈ 51.5 µM) | – | – | – | – | – |
| COc1ccc(-c2csc(N/N=C(/C)c3ccco3)n2)cc1 | 128 (≈ 408 µM) | 16 (≈ 51.1 µM) | 0.5 (≈ 1.6 µM) | 4 (≈ 12.8 µM) | 16 (≈ 51.1 µM) | – | – | – | – | – |
| COc1ccc(-c2csc(N/N=C\c3ccco3)n2)cc1 | 64 (≈ 214 µM) | 16 (≈ 53.4 µM) | 0.5 (≈ 1.67 µM) | 4 (≈ 13.4 µM) | 32 (≈ 107 µM) | – | – | – | – | – |
| C/C(=N/Nc1nc(-c2ccc(C)cc2)cs1)c1ccco1 | 64 (≈ 215 µM) | 64 (≈ 215 µM) | 0.5 (≈ 1.68 µM) | 4 (≈ 13.5 µM) | 32 (≈ 108 µM) | – | – | – | – | – |
| Cc1ccc(-c2csc(N/N=C\c3ccncc3)n2)cc1 | 64 (≈ 217 µM) | 128 (≈ 435 µM) | 0.5 (≈ 1.7 µM) | 4 (≈ 13.6 µM) | 32 (≈ 109 µM) | – | – | – | – | – |
| COc1ccc(-c2csc(N/N=C(/C)c3ccccn3)n2)cc1 | 64 (≈ 197 µM) | 16 (≈ 49.3 µM) | 0.5 (≈ 1.54 µM) | 8 (≈ 24.7 µM) | 32 (≈ 98.6 µM) | – | – | – | – | – |
| COc1ccc(-c2csc(N/N=C(/C)c3ccncc3)n2)cc1 | 32 (≈ 98.6 µM) | 128 (≈ 395 µM) | 0.5 (≈ 1.54 µM) | 4 (≈ 12.3 µM) | 16 (≈ 49.3 µM) | – | – | – | – | – |
| Clc1ccccc1C(c1ccccc1)(c1ccccc1)n1ccnc1 [CLOTRIMAZOLE] | – | – | 2 (≈ 5.8 µM) | 2 (≈ 5.8 µM) | 16 (≈ 46.4 µM) | – | – | – | – | – |
| COc1ccc(-c2csc(N/N=C\c3c[nH]c4ccccc34)n2)cc1 | 64 (≈ 184 µM) | 64 (≈ 184 µM) | 32 (≈ 91.8 µM) | 0.5 (≈ 1.44 µM) | 8 (≈ 23 µM) | – | – | – | – | – |
| COc1ccc(-c2csc(N/N=C(/C)c3cccnc3)n2)cc1 | 128 (≈ 395 µM) | 128 (≈ 395 µM) | 8 (≈ 24.7 µM) | 8 (≈ 24.7 µM) | 32 (≈ 98.6 µM) | – | – | – | – | – |
| COc1ccc(-c2csc(N/N=C\c3ccncc3)n2)cc1 | 16 (≈ 51.5 µM) | 16 (≈ 51.5 µM) | 0.125 (≈ 0.403 µM) | 0.5 (≈ 1.61 µM) | 32 (≈ 103 µM) | – | – | – | – | – |
| C/C(=N/Nc1nc(-c2ccc(C)cc2)cs1)c1cc2ccccc2oc1=O | – | – | – | – | – | 128 (≈ 341 µM) | 0.5 (≈ 1.33 µM) | 0.125 (≈ 0.333 µM) | 32 (≈ 85.2 µM) | 128 (≈ 341 µM) |
| COc1ccc(-c2csc(N/N=C\c3cccs3)n2)cc1 | 128 (≈ 406 µM) | 64 (≈ 203 µM) | 0.125 (≈ 0.396 µM) | 0.5 (≈ 1.59 µM) | 32 (≈ 101 µM) | – | – | – | – | – |
| C/C(=N/Nc1nc(-c2ccc(C)cc2)cs1)c1ccc2ccccc2c1 | 4 (≈ 11.2 µM) | 32 (≈ 89.5 µM) | 2 (≈ 5.59 µM) | 0.5 (≈ 1.4 µM) | 16 (≈ 44.8 µM) | – | – | – | – | – |
